Data set [1] in a line: Toxicity in NOD/SCID mouse assessed as animal survival at 5 to 10 mg/kg, ip dosed 3 times per week and measured at >3 weeks of treatment. It is filed as organism-based. The conditions noted are these: in vivo, 504 h, dose 5-10 mg/kg.
The target in data set [2] is Phosphatidylinositol 4,5-bisphosphate 3-kinase catalytic subunit gamma isoform (Homo sapiens) (UniProt P48736). Description: Inhibition of PI3Kgamma in human Raji cells assessed as inhibition of cell viability at 100 nM after 72 hrs by CellTiter-Glo luminescence assay. Type of data set: cell-based.
Phosphatidylinositol 4,5-bisphosphate 3-kinase catalytic subunit gamma isoform (Homo sapiens), sequence (P48736 whole entry, looked up, canonical isoform): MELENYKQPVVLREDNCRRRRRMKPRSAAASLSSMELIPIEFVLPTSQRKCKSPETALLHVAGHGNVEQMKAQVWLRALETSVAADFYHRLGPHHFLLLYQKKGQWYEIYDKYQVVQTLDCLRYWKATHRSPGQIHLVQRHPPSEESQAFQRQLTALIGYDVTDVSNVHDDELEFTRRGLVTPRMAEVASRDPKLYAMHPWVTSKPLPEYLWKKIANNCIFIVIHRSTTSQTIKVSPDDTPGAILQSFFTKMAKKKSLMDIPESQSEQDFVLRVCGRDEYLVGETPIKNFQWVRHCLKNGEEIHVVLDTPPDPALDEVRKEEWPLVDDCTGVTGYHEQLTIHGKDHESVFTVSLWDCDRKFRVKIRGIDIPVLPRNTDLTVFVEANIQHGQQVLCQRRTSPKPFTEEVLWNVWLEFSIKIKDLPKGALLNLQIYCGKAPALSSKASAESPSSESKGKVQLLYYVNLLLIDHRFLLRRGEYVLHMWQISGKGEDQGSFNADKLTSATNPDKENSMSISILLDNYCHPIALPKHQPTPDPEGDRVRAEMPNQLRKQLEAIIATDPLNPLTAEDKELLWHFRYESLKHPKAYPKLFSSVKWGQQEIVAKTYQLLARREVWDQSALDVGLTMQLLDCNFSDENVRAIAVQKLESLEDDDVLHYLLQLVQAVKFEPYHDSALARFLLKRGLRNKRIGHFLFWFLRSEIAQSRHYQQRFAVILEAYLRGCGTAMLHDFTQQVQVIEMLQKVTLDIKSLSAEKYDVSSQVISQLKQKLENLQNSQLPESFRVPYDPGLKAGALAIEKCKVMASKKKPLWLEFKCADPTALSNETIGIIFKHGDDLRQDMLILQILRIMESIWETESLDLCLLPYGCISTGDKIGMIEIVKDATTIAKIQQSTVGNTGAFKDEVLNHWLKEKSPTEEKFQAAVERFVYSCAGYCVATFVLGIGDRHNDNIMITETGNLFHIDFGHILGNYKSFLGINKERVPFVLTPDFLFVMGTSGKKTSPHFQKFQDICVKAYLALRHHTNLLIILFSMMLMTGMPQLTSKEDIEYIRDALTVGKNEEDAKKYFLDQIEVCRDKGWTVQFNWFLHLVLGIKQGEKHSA
A short description of data set [3]: Toxicity in NOD/SCID mouse assessed as animal survival at 5 mg/kg, ip dosed 3 times per week and measured after 24 days of treatment. As to conditions: in vivo, time 24 day. It is filed as organism-based. The method, boiled down: (§1)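 Six-week-old male NOD/SCID mice, 4 per group, received 5 mg/kg IP every other day, three times per week. Animals were monitored throughout dosing and euthanized after 24 days of treatment. Survival over the dosing period was plotted as a survival curve.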

The nature of data set [4]: Toxicity in NOD/SCID mouse assessed as animal survival at 10 mg/kg, ip dosed 3 times per week and measured after 24 days of treatment. It is filed as organism-based. As to conditions: in vivo, time 24 day.
The target in data set [5] is Phosphatidylinositol 4,5-bisphosphate 3-kinase catalytic subunit gamma isoform (Homo sapiens) (UniProt P48736). Description: Inhibition of PI3Kgamma in human SUDHL-6 cells assessed as inhibition of cell viability at 100 nM after 72 hrs by CellTiter-Glo luminescent assay. It is filed as cell-based. The conditions noted are these: SU-DHL-6. A general note: Cellular ATP, detected with luciferase, serves as a proxy for viable cell number.

The target is the same in data set [6]. Description: Inhibition of PI3Kgamma in human SUDHL-10 cells assessed as inhibition of cell viability at 100 nM after 72 hrs by CellTiter-Glo luminescent assay. It is filed as cell-based. As to conditions: SU-DHL-10.
Data set [7] has the same target. Briefly: Inhibition of PI3Kgamma in human RPMI-8226 cells assessed as inhibition of cell viability at 100 nM after 72 hrs by CellTiter-Glo luminescent assay. It is filed as cell-based.
Data set [8] has the same target. Briefly: Inhibition of PI3Kgamma in human LCL-1 cells assessed as inhibition of cell viability at 100 nM after 72 hrs by CellTiter-Glo luminescent assay. It is filed as cell-based.
The target is the same in data set [9]. Briefly: Inhibition of PI3Kgamma in human MOLT-4 cells assessed as inhibition of cell viability at 100 nM after 72 hrs by CellTiter-Glo luminescent assay. It is filed as cell-based.
Data set [10] is described as follows: Toxicity in NOD/SCID mouse assessed as animal death rate at 5 mg/kg, ip dosed 3 times per week and measured after 24 days of treatment. It is filed as organism-based. The conditions noted are these: in vivo, time 24 day, read-out: Activity. In short, it runs like this: as §1

Here are results for eleven molecules from ChEMBL document CHEMBL4699517 (Bioorg Med Chem Lett, 2020).

The source made the active and inactive calls. The rule behind the calls is not given here.

As to `COC(=O)[C@@]12OC[C@]34[C@H]([C@@H](O)[C@@H]1O)[C@@]1(C)CC(=O)C(OC(=O)C[C@H](C)N)=C(C)[C@@H]1C[C@H]3OC(=O)[C@H](OC(=O)C=C(C)C)[C@@H]24`, the Activity result in data set [1] is listed as “Non-Toxic”. Besides, the inhibition result in data set [2] is “Active”. Moreover, the survival at 576 h in [3] is 100%.
As for `COC(=O)[C@@]12OC[C@]34[C@H]([C@@H](O)[C@@H]1O)[C@@]1(C)CC(=O)C(OC(=O)CNC(=O)OC(C)(C)C)=C(C)[C@@H]1C[C@H]3OC(=O)[C@H](OC(=O)C=C(C)C)[C@@H]24`, the survival at 576 h in data set [4] was 0%; in data set [3], 50%. In data set [2], the inhibition result is “Active”.
As for `COC(=O)[C@@]12OC[C@]34[C@H]([C@@H](O)[C@@H]1O)[C@@]1(C)CC(=O)C(OCC(=O)NCCN)=C(C)[C@@H]1C[C@H]3OC(=O)[C@H](OC(=O)C=C(C)C)[C@@H]24`, the inhibition result in [5], in [2], in [6], in data set [7], in data set [8] and in data set [9] was “Active” throughout.
As for `COC(=O)[C@@]12OC[C@]34[C@H]([C@@H](O)[C@@H]1O)[C@@]1(C)CC(=O)C(OC(=O)C[C@H](C)NC(=O)C[C@H](C)N)=C(C)[C@@H]1C[C@H]3OC(=O)[C@H](OC(=O)C=C(C)C)[C@@H]24`, the inhibition result in data set [5], in data set [2], in [6], in [7], in data set [8] and in data set [9] was “Active” throughout.
As for `COC(=O)[C@@]12OC[C@]34[C@H]([C@@H](O)[C@@H]1O)[C@@]1(C)CC(=O)C(O)=C(C)[C@@H]1C[C@H]3OC(=O)[C@H](OC(=O)C=C(C)C)[C@@H]24`, the survival at 576 h in [4] came to 25%; in [3], 75%. In addition, the inhibition entry in [5], in data set [2], in data set [6], in [7], in [8] and in data set [9] was “Active” each time. Also, the mortality at 576 h in data set [10] is 25%.
With `COC(=O)[C@@]12OC[C@]34[C@H]([C@@H](O)[C@@H]1O)[C@@]1(C)CC(=O)C(OC(=O)CNC(=O)CN)=C(C)[C@@H]1C[C@H]3OC(=O)[C@H](OC(=O)C=C(C)C)[C@@H]24`, the inhibition entry in data set [5], in data set [2], in data set [6], in data set [7], in [8] and in data set [9] was “Active” throughout.
For `COC(=O)[C@@]12OC[C@]34[C@H]([C@@H](O)[C@@H]1O)[C@@]1(C)CC(=O)C(OC(=O)[C@@H](C)N)=C(C)[C@@H]1C[C@H]3OC(=O)[C@H](OC(=O)C=C(C)C)[C@@H]24`, the inhibition entry in data set [5], in data set [2], in [6], in data set [7], in data set [8] and in data set [9] was “Active” throughout.
With `COC(=O)[C@@]12OC[C@]34[C@H]([C@@H](O)[C@@H]1O)[C@@]1(C)CC(=O)C(OC(=O)[C@@H]5CC(F)(F)CN5)=C(C)[C@@H]1C[C@H]3OC(=O)[C@H](OC(=O)C=C(C)C)[C@@H]24`, the inhibition result in data set [5], in data set [2], in data set [6], in data set [7], in [8] and in data set [9] was “Active” each time.
In the case of `COC(=O)[C@@]12OC[C@]34[C@H]([C@@H](O)[C@@H]1O)[C@@]1(C)CC(=O)C(OC(=O)CNC(=O)CNC(=O)CN)=C(C)[C@@H]1C[C@H]3OC(=O)[C@H](OC(=O)C=C(C)C)[C@@H]24`, the inhibition result in data set [5], in [2], in data set [6], in data set [7], in data set [8] and in data set [9] was “Active” each time.
Take `COC(=O)[C@@]12OC[C@]34[C@H]([C@@H](O)[C@@H]1O)[C@@]1(C)CC(=O)C(OC(=O)C[C@@H](C)N)=C(C)[C@@H]1C[C@H]3OC(=O)[C@H](OC(=O)C=C(C)C)[C@@H]24`: the inhibition entry in [5], in data set [2], in [6], in data set [7], in [8] and in [9] was “Active” in each case.
Consider `COC(=O)[C@@]12OC[C@]34[C@H]([C@@H](O)[C@@H]1O)[C@@]1(C)CC(=O)C(OC(=O)[C@H](C)NC(=O)[C@H](C)N)=C(C)[C@@H]1C[C@H]3OC(=O)[C@H](OC(=O)C=C(C)C)[C@@H]24`, for which the inhibition result in data set [5], in [2], in [6], in data set [7], in data set [8] and in data set [9] was “inactive” throughout.
